This is an account of results in article PMC5591795 (Clinical Pharmacokinetics, 2017).

For series [1] the following is noted: cited from earlier work.
The conditions of series [2]: cited from earlier work. The source holds these as a separate data set.
For series [3] the following is noted: cited from earlier work. This is another data set of the same source.
A short description of series [4]: Population pharmacokinetic model of micafungin in ICU patients. It counts as in vivo. The note with it: human, plasma, iv, 100 mg. In a few lines:
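ICU adults (n = 20; suspected or proven fungal infection) received 100 mg QD IV over ~1 h. Plasma was sampled on day 3 (±1) pre-dose and 0.5–24 h post start infusion, on day 7 (±1) in six samples to 24 h, and as daily troughs. Drug was measured by UPLC-fluorescence. The model was fitted by FOCE with interaction, with IOV on CL and V and albumin, CVVH and SOFA tested as covariates.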

For series [5] the following is noted: statement without reference; cited from earlier work.

Where two headings read alike, the source gives them in different places. Numbered stars: 1 amine (or outer) side, 2 acyl side, 3 side chain; on linkers, the order of the positions; unused ones are H or OH. Bridge positions count the residues as written; N and C are the ends. Square brackets hold non-standard residues; d marks the D form. Peptide text beside a SMILES is read from it. * marks the point of attachment. hTyr(3S-OH,4S-OH,3'-OSO3H) = N[C@H](C(=O)O)[C@H](O)[C@@H](O)c1ccc(O)c(OS(=O)(=O)O)c1; Orn(4R-OH,5R-OH) = O=C([C@H](C[C@@H](O)[C@@H](O)N[*:3])N[*:1])[*:2]; Pro(3S-OH,4S-Me) = C[C@H]1CN[C@H](C(=O)O)[C@H]1O; X1 = CCCCCOc1ccc(-c2cc(-c3ccc(C(=O)*)cc3)no2)cc1; Gln(3R-OH) = NC(=O)C[C@@H](O)[C@H](N)C(=O)O; Hyp = O=C(O)[C@@H]1C[C@@H](O)CN1

`CCCCCOc1ccc(-c2cc(-c3ccc(C(=O)N[C@H]4C[C@@H](O)[C@@H](O)NC(=O)[C@@H]5[C@@H](O)[C@@H](C)CN5C(=O)[C@H]([C@H](O)CC(N)=O)NC(=O)[C@H]([C@H](O)[C@@H](O)c5ccc(O)c(OS(=O)(=O)O)c5)NC(=O)[C@@H]5C[C@@H](O)CN5C(=O)[C@H]([C@@H](C)O)NC4=O)cc3)no2)cc1` [micafungin] (X1-[Orn(4R-OH,5R-OH)]T[Hyp][hTyr(3S-OH,4S-OH,3'-OSO3H)][Gln(3R-OH)][Pro(3S-OH,4S-Me)]; lactam 1-C): the solubility in water entry in series [1] is “freely soluble in water”. The metabolism entry in series [2] is “only a small fraction is metabolised”. For the same molecule, in series [2] (healthy volunteers), the CL is 0.55 L/h. The “V (V 1 and V 2 together)” value in series [2] (healthy volunteers) is given as 13.9 L. The tolerability result in series [3] (doses of 8 mg/kg) and in series [3] (therapy with 150–200 mg QD) was “well tolerated” in each case. Also, in series [4], the Vd was 21.2 L. For the same molecule, in series [5], the protein binding entry was “highly protein bound”.
As for Anidulafungin, the “V in critically ill patients compared with healthy volunteers” value in series [2] is “equal”.
As to caspofungin, in series [2], the “CL and V in critically ill patients compared with healthy volunteers” value is listed as “identical”.
